Results from different studies.
Compare with care: the assays were run in different laboratories.
Target: Cholinesterase (BCHE, Homo sapiens, UniProt P06276)
Observed: enzyme activity
Mode: inhibitor

| Structure (SMILES) | assay | IC50 [µM] |
| --- | --- | --- |
| COc1ccccc1C=NNC(=O)c1cc(-c2cn(C)c3ccccc23)on1 |  | > 100 |
| C#CCN(C)CCCCCCCCOc1cccc(CN(C)c2c3c(nc4ccccc24)CCCC3)c1 | Ellman | 0.91 |
| Cc1ccc(CN2CCN(Cc3nnc(-c4ccccc4)o3)CC2)cc1 | Ellman | > 10 |
| COc1ccc(S(=O)(=O)Oc2ccc(C=NNC(=O)c3ccc(F)cc3)cc2OC)cc1 | Ellman | 0.0764 |
| COc1cccc(C=NNC(=O)c2cc(-c3cn(C)c4ccccc34)on2)c1O |  | > 100 |
| O=[N+]([O-])c1c[nH]c(-c2n[nH]c(=S)n2/N=C/c2c(O)cc(O)cc2O)c1 | Ellman | 6.8 |
| Cn1cc(-c2cc(C(=O)NN=Cc3ccncc3)no2)c2ccccc21 |  | > 100 |
| C#CCN(C)CCCCCCOCc1ccc(CN(C)c2c3c(nc4ccccc24)CCCC3)cc1 | Ellman | 0.43 |
| COc1ccc(/C=N/n2c(-c3cc([N+](=O)[O-])c[nH]3)n[nH]c2=S)cc1 | Ellman | 26.2 |
| COc1ccc(S(=O)(=O)Oc2ccccc2C=NNC(=O)c2ccc(F)cc2)cc1 | Ellman | 0.114 |
| Cn1cc(-c2cc(C(=O)NN=Cc3ccccc3F)no2)c2ccccc21 |  | > 100 |
| C#CCN(C)CCCCCCOc1cccc(CN(C)c2c3c(nc4ccccc24)CCCC3)c1 | Ellman | 0.32 |
| COc1cccc(C=NNC(=O)c2cc(-c3cn(C)c4ccccc34)on2)c1OC |  | > 100 |
| O=[N+]([O-])c1c[nH]c(-c2n[nH]c(=S)n2/N=C/c2ccc(Br)c(Br)c2)c1 | Ellman | 28.4 |
| C#CCN(C)CCOc1cccc(CN(C)c2c3c(nc4ccccc24)CCCC3)c1 | Ellman | 2 |
| COc1ccc(S(=O)(=O)Oc2cc(OC)ccc2C=NNC(=O)c2ccc(F)cc2)cc1 | Ellman | 0.113 |
| O=[N+]([O-])c1c[nH]c(-c2n[nH]c(=S)n2/N=C/c2ccc(F)cc2O)c1 | Ellman | 7.8 |
| C#CCN(C)CCCCCOCc1ccc(CN(C)c2c3c(nc4ccc(C)cc24)CCCC3)cc1 | Ellman | 1.12 |
| CN(C)c1ccc(/C=N/n2c(-c3cc([N+](=O)[O-])c[nH]3)n[nH]c2=S)c(O)c1 | Ellman | 22.2 |
| C#CCN(C)CCCCOCc1ccc(CN(C)c2c3c(nc4ccccc24)CCCC3)cc1 | Ellman | 1.47 |
| COc1cccc(C=NNC(=O)c2cc(-c3cn(C)c4ccccc34)on2)c1 |  | > 100 |
| O=[N+]([O-])c1c[nH]c(-c2n[nH]c(=S)n2/N=C/c2ccc(Cl)cc2[N+](=O)[O-])c1 | Ellman | 16.4 |
